Data from ChEMBL document CHEMBL1134964, “Heterocyclic benzazole derivatives with antimycobacterial in vitro activity” (2002).
≈ marks a conversion by molar mass, not a printed value.

Tests used:
Type in all cases: functional
Mycobacterium kansasii [1] = experiment: In vitro inhibition of Mycobacterium Kansasi (My 6 509/96) growth after 21 days culture.; conditions: 504 h
Mycobacterium avium [2] = experiment: In vitro inhibition of Mycobacterium Avium (My 330/88) growth after 21 days culture.; conditions: 504 h
How it was run: (§1)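 Micromethod broth MIC. Compounds tested at 500, 250, 125, 32, 16, 8, 4 and 2, plus one intermediate level between 125 and 32. Plates incubated at 37 C and read at 7, 14 and 21 days. MIC is the lowest concentration at which growth of the mycobacteria was inhibited. MIC could not be set where solubility in the test medium was limited.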

Mycobacterium kansasii [3] = experiment: In vitro inhibition of Mycobacterium Kansasi (My 235/80) growth after 21 days culture.; conditions: 504 h
HeLa = experiment: The compound was tested for cytotoxicity against HeLa cells.; conditions: Homo sapiens
[4] = test system: Mycobacterium tuberculosis; experiment: In vitro minimum inhibitory concentration the compound for anti-mycobacterial activity was determined against Mycobacterium tuberculosis (My 331/88) by micromethod after 21 days of incubation; conditions: 504 h; how it was run: as §1
Mycobacterium avium [5] = experiment: In vitro inhibition of Mycobacterium Avium growth after 14 days culture.; conditions: 336 h; how it was run: as §1
[6] = Ratio of cytotoxicity to minimum inhibitory concentration of Mycobacterium tuberculosis My 331/88 was evaluated
Mycobacterium kansasii [7] = experiment: In vitro inhibition of Mycobacterium Kansasi (My 6 509/96) growth after 14 days culture.; conditions: 336 h
Mycobacterium kansasii [8] = experiment: In vitro inhibition of Mycobacterium Kansasi (My 235/80) growth after 7 days culture.; conditions: 168 h
Mycobacterium kansasii [9] = experiment: In vitro inhibition of Mycobacterium Kansasi (My 235/80) growth after 14 days culture.; conditions: 336 h
Mycobacterium kansasii [10] = experiment: In vitro minimum inhibitory concentration of the compound for anti-mycobacterial activity was determined against Mycobacterium kansasii (My 6 509/96) by micromethod after 7 days of incubation; conditions: 168 h
Mycobacterium kansasii [11] = experiment: In vitro inhibition of Mycobacterium Kansasi (My 6 509/96) growth after 7 days culture.; conditions: 168 h
[12] = test system: Mycobacterium tuberculosis; experiment: In vitro inhibition of Mycobacterium Tuberculosis (My 331/88) growth after 14 days culture.; conditions: 336 h; how it was run: as §1
[13] = test system: Mycobacterium tuberculosis; experiment: In vitro inhibition of Mycobacterium Tuberculosis (My 331/88) growth after 21 days culture.; conditions: 504 h; how it was run: as §1
Mycobacterium kansasii [14] = experiment: In vitro minimum inhibitory concentration the compound for anti-mycobacterial activity was determined against Mycobacterium kansasii (My 6 509/96) by micromethod after 7 days of incubation; conditions: 168 h
Mycobacterium kansasii [15] = experiment: In vitro minimum inhibitory concentration the compound for anti-mycobacterial activity was determined against Mycobacterium kansasii (My 235/80) by micromethod after 14 days of incubation; conditions: 336 h
Mycobacterium kansasii [16] = experiment: In vitro minimum inhibitory concentration the compound for anti-mycobacterial activity was determined against Mycobacterium kansasii (My 235/80) by micromethod after 21 days of incubation; conditions: 504 h
Mycobacterium avium [17] = experiment: In vitro minimum inhibitory concentration the compound for anti-mycobacterial activity was determined against Mycobacterium avium (My 330/88) by micromethod after 21 days of incubation; conditions: 504 h; how it was run: as §1
Mycobacterium kansasii [18] = experiment: In vitro minimum inhibitory concentration the compound for anti-mycobacterial activity was determined against Mycobacterium kansasii (My 6 509/96) by micromethod after 21 days of incubation; conditions: 504 h
Mycobacterium kansasii [19] = experiment: In vitro minimum inhibitory concentration the compound for anti-mycobacterial activity was determined against Mycobacterium kansasii (My 6 509/96) by micromethod after 14 days of incubation; conditions: 336 h
Mycobacterium avium [20] = experiment: In vitro minimum inhibitory concentration the compound for anti-mycobacterial activity was determined against Mycobacterium avium (My 330/88) by micromethod after 14 days of incubation; conditions: 336 h; how it was run: as §1

Structure (SMILES)	MIC (Mycobacterium kansasii [1]) [µM]	MIC (Mycobacterium avium [2]) [µM]	MIC (Mycobacterium kansasii [3]) [µM]	CC50 (HeLa) [µM]	MIC (Mycobacterium avium [5]) [µM]	Safety index [6]	MIC (Mycobacterium kansasii [7]) [µM]	MIC (Mycobacterium kansasii [8]) [µM]	MIC (Mycobacterium kansasii [9]) [µM]	MIC (Mycobacterium kansasii [11]) [µM]	MIC [12] [µM]	MIC [13] [µM]	also measured
NC(=S)c1cccc(CSc2nc3ccccc3s2)c1	16 (≈ 5.06 µg/mL)	62 (≈ 19.6 µg/mL)	16 (≈ 5.06 µg/mL)	36.7	32 (≈ 10.1 µg/mL)	4.6	16 (≈ 5.06 µg/mL)	8 (≈ 2.53 µg/mL)	16 (≈ 5.06 µg/mL)	–	–	–	MIC [4]: 16 µM (≈ 5.06 µg/mL); MIC (Mycobacterium kansasii [10]): 8 µM (≈ 2.53 µg/mL)
O=[N+]([O-])c1ccc(CSc2nc3ccccc3s2)cc1	> 125	> 62	> 250	–	32 (≈ 9.68 µg/mL)	–	> 32	32 (≈ 9.68 µg/mL)	> 62	32 (≈ 9.68 µg/mL)	> 32	> 125	–
NC(=S)c1ccc(CSc2nc3ccccc3o2)cc1	16 (≈ 4.81 µg/mL)	32 (≈ 9.61 µg/mL)	16 (≈ 4.81 µg/mL)	78.6	32 (≈ 9.61 µg/mL)	9.8	16 (≈ 4.81 µg/mL)	8 (≈ 2.4 µg/mL)	16 (≈ 4.81 µg/mL)	8 (≈ 2.4 µg/mL)	8 (≈ 2.4 µg/mL)	16 (≈ 4.81 µg/mL)	–
O=[N+]([O-])c1ccc(CSc2nc3ccccc3s2)c([N+](=O)[O-])c1	> 32	> 32	16 (≈ 5.56 µg/mL)	> 144	> 32	>72	8 (≈ 2.78 µg/mL)	8 (≈ 2.78 µg/mL)	8 (≈ 2.78 µg/mL)	8 (≈ 2.78 µg/mL)	2 (≈ 0.695 µg/mL)	4 (≈ 1.39 µg/mL)	–
O=[N+]([O-])c1ccc(CSc2nc3ccccc3o2)c([N+](=O)[O-])c1	8 (≈ 2.65 µg/mL)	> 32	–	136	> 16	17	8 (≈ 2.65 µg/mL)	4 (≈ 1.33 µg/mL)	–	–	8 (≈ 2.65 µg/mL)	8 (≈ 2.65 µg/mL)	MIC (Mycobacterium kansasii [14]): 4 µM (≈ 1.33 µg/mL); MIC (Mycobacterium kansasii [15]): 4 µM (≈ 1.33 µg/mL); MIC (Mycobacterium kansasii [16]): 4 µM (≈ 1.33 µg/mL)
O=[N+]([O-])c1ccccc1CSc1nc2ccccc2o1	> 62	> 125	> 125	–	> 125	–	> 62	125 (≈ 35.8 µg/mL)	125 (≈ 35.8 µg/mL)	62 (≈ 17.8 µg/mL)	> 250	> 250	–
c1ccc(CSc2nc3ccccc3o2)cc1	250 (≈ 60.3 µg/mL)	125 (≈ 30.2 µg/mL)	250 (≈ 60.3 µg/mL)	–	62 (≈ 15 µg/mL)	–	125 (≈ 30.2 µg/mL)	125 (≈ 30.2 µg/mL)	250 (≈ 60.3 µg/mL)	32 (≈ 7.72 µg/mL)	250 (≈ 60.3 µg/mL)	500 (≈ 121 µg/mL)	–
NC(=S)c1ccc(CSc2nc3ccccc3s2)cc1	8 (≈ 2.53 µg/mL)	32 (≈ 10.1 µg/mL)	8 (≈ 2.53 µg/mL)	> 158	16 (≈ 5.06 µg/mL)	>39.5	8 (≈ 2.53 µg/mL)	4 (≈ 1.27 µg/mL)	8 (≈ 2.53 µg/mL)	4 (≈ 1.27 µg/mL)	4 (≈ 1.27 µg/mL)	8 (≈ 2.53 µg/mL)	–
NC(=S)c1cccc(CSc2nc3ccccc3o2)c1	–	–	–	71.9	–	9	–	8 (≈ 2.4 µg/mL)	–	–	8 (≈ 2.4 µg/mL)	16 (≈ 4.81 µg/mL)	MIC (Mycobacterium avium [17]): 62 µM (≈ 18.6 µg/mL); MIC (Mycobacterium kansasii [14]): 8 µM (≈ 2.4 µg/mL); MIC (Mycobacterium kansasii [15]): 32 µM (≈ 9.61 µg/mL); MIC (Mycobacterium kansasii [18]): 32 µM (≈ 9.61 µg/mL); MIC (Mycobacterium kansasii [16]): 32 µM (≈ 9.61 µg/mL); MIC (Mycobacterium kansasii [19]): 32 µM (≈ 9.61 µg/mL); MIC (Mycobacterium avium [20]): 62 µM (≈ 18.6 µg/mL)
N#Cc1ccc(CSc2nc3ccccc3o2)cc1	> 32	62 (≈ 16.5 µg/mL)	> 32	–	62 (≈ 16.5 µg/mL)	–	32 (≈ 8.52 µg/mL)	32 (≈ 8.52 µg/mL)	32 (≈ 8.52 µg/mL)	16 (≈ 4.26 µg/mL)	> 62	> 62	–
N#Cc1ccc(CSc2nc3ccccc3s2)cc1	32 (≈ 9.04 µg/mL)	> 32	> 500	–	32 (≈ 9.04 µg/mL)	–	32 (≈ 9.04 µg/mL)	125 (≈ 35.3 µg/mL)	250 (≈ 70.6 µg/mL)	16 (≈ 4.52 µg/mL)	62 (≈ 17.5 µg/mL)	62 (≈ 17.5 µg/mL)	–
